PMC3987113 (Toxicology and applied pharmacology, 2009)
Several values for one entry are separate records, joined by “and”; a condition that tells them apart may be missing. Identical values can stand only once. Entries after “also recorded” stand apart in the source; their conditions may differ. Like-named read-outs stand apart in the source and are kept apart here.

Assays:
[1] = Body and liver weights, time course study; assay type: in vivo, C57BL/6 mice; details: for Liver weight / Relative liver weight / Body weight gain / Terminal body weight: 300 mg/kg PCB153 or 30 μg/kg TCDD, mean ± SD, n=5; for Body weight gain: terminal body weight divided by body weight prior to dosing
[2] = Body and liver weights, 24 h dose-response study; assay type: in vivo, C57BL/6 mice; details: for Liver weight / Relative liver weight / Body weight gain / Terminal body weight: 24 h; for Liver weight / Relative liver weight / Terminal body weight: mean ± SD, n=5; for Body weight gain: terminal body weight divided by body weight prior to dosing; for Terminal body weight: single gavage
Method in brief: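 Immature ovariectomized female C57BL/6 mice, acclimatized 3 days, received a single oral gavage on PND 28 of 1, 3, 10, 30, 100 or 300 mg/kg test compound or sesame oil vehicle (0.1 ml), n=5 per group, sacrificed 24 h later. Compound was dissolved in acetone, diluted in sesame oil and the acetone evaporated under nitrogen. Analysis by ANOVA with Tukey's or Dunnett's post hoc test, p<0.05.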

[3] = Hepatic tissue level quantification by HRGC/HRMS; assay type: in vivo, C57BL/6 mice; details: liver
[4] = system: liver of immature, ovariectomized C57BL/6 mice; experiment: Liver histopathology; assay type: in vivo
[5] = system: hepatic gene expression; experiment: Hepatic gene expression, Agilent 4 x 44K microarrays; assay type: in vivo, C57BL/6 mice
[6] = system: hepatic gene expression; experiment: QRT-PCR verification of hepatic gene expression; assay type: in vivo, C57BL/6 mice
[7] = system: Cyp2b10; experiment: Dose-response modeling of microarray data; assay type: in vivo, C57BL/6 mice; details: C57BL/6, mouse, liver, oral
[8] = system: Cyp2c55; experiment: Dose-response modeling of microarray data; assay type: in vivo, C57BL/6 mice; details: C57BL/6, mouse, liver, oral
[9] = system: hepatic gene expression; experiment: Dose-response modeling of microarray data; assay type: in vivo, C57BL/6 mice; details: Mus musculus, 24 h
[10] = 300 mg/kg PCB153 or 30 μg/kg TCDD
[11] = hepatic mRNA, 300 mg/kg PCB153, maximum fold change, |fold change|≥1.5, P1(t)≥0.985
[12] = hepatic mRNA, 300 mg/kg PCB153, maximum fold change, |fold change|≥1.5, P1(t)≥0.985, 300 mg/kg

Clc1cc(Cl)c(-c2cc(Cl)c(Cl)cc2Cl)cc1Cl [PCB153, 2,2′,4,4′,5,5′-hexachlorobiphenyl]
Effect on relative liver weight (RLW), time course study ([1]; 300 mg/kg PCB153): increased (p<0.05) relative liver weight (RLW) at 72 and 168 h | Liver weight ([1]; 4 h): 0.712 ± 0.048 g | Relative liver weight ([1]; 4 h): 0.057 ± 0.001 | Body weight gain ([1]; 4 h): 1.0 ± 0.0 | Terminal body weight ([1]; 4 h after single gavage): 12.5 ± 0.8 g | Liver weight ([1]; 12 h): 0.730 ± 0.075 g | Relative liver weight ([1]; 12 h): 0.056 ± 0.003 | Body weight gain ([1]; 12 h): 1.0 ± 0.0 | Terminal body weight ([1]; 12 h after single gavage): 13.0 ± 0.6 g | Liver weight ([1]; 24 h): 0.813 ± 0.137 g | Relative liver weight ([1]; 24 h): 0.061 ± 0.009 | Body weight gain ([1]; 24 h): 1.1 ± 0.0 | Terminal body weight ([1]; 24 h after single gavage): 13.3 ± 0.9 g | Liver weight ([1]; 72 h): 1.086 ± 0.135 g | Relative liver weight ([1]; 72 h): 0.069 ± 0.007 | Body weight gain ([1]; 72 h): 1.1 ± 0.0 | Terminal body weight ([1]; 72 h after single gavage): 15.7 ± 0.7 g | Liver weight ([1]; 168 h): 1.280 ± 0.074 g | Relative liver weight ([1]; 168 h): 0.072 ± 0.002 | Body weight gain ([1]; 168 h): 1.4 ± 0.1 | Terminal body weight ([1]; 168 h after single gavage): 17.9 ± 1.2 g | Effect on body weight gain ([1]; any of the PCB153 doses or time points): No significant decreases in body weight gain | Liver weight ([2]; 1 mg/kg): 0.850 ± 0.121 g | Relative liver weight ([2]; 1 mg/kg): 0.059 ± 0.002 | Body weight gain ([2]; 1 mg/kg): 1.1 ± 0.0 | Terminal body weight ([2]; 1 mg/kg): 14.3 ± 1.8 g | Liver weight ([2]; 3 mg/kg): 0.865 ± 0.119 g | Relative liver weight ([2]; 3 mg/kg): 0.060 ± 0.002 | Body weight gain ([2]; 3 mg/kg): 1.1 ± 0.0 | Terminal body weight ([2]; 3 mg/kg): 14.4 ± 1.7 g | Liver weight ([2]; 10 mg/kg): 0.721 ± 0.073 g | Relative liver weight ([2]; 10 mg/kg): 0.056 ± 0.004 | Body weight gain ([2]; 10 mg/kg): 1.1 ± 0.1 | Terminal body weight ([2]; 10 mg/kg): 12.7 ± 1.1 g | Liver weight ([2]; 30 mg/kg): 0.836 ± 0.066 g | Relative liver weight ([2]; 30 mg/kg): 0.062 ± 0.001 | Body weight gain ([2]; 30 mg/kg): 1.1 ± 0.0 | Terminal body weight ([2]; 30 mg/kg): 13.4 ± 1.0 g | Liver weight ([2]; 100 mg/kg): 0.829 ± 0.071 g | Relative liver weight ([2]; 100 mg/kg): 0.060 ± 0.002 | Body weight gain ([2]; 100 mg/kg): 1.1 ± 0.0 | Terminal body weight ([2]; 100 mg/kg): 13.8 ± 1.1 g | Effect on relative liver weight (RLW), dose-response study ([2]; 300 mg/kg PCB153, 24 h): significantly increased RLW at 24 h | Liver weight ([2]; 300 mg/kg): 0.855 ± 0.152 g | Relative liver weight ([2]; 300 mg/kg): 0.067 ± 0.003 | Body weight gain ([2]; 300 mg/kg): 1.1 ± 0.0 | Terminal body weight ([2]; 300 mg/kg): 12.7 ± 1.9 g | Hepatic PCB153 levels in dose-response study ([3]; 24 h, 1-300 mg/kg, significantly different from controls): dose-dependent increase in hepatic levels | Decrease of hepatic level after 7 days ([3]; 168 h vs 24 h, single gavage 300 mg/kg PCB153 or 30 μg/kg TCDD): ~ 3.3 fold | Hepatocellular hypertrophy, time course study ([4]; 300 mg/kg PCB153): increasing hypertrophic responses between 24 and 168 h; also recorded: induced hepatocellular hypertrophy between 24 and 168 h | Hepatocellular vacuolization, dose-response study ([4]; 300 mg/kg PCB153, 24 h): induced the highest levels of hepatocellular vacuolization | Hepatic lipid accumulation, Oil Red O staining [4, 10]: no fatty accumulation | Necrosis and immune (mixed) cell infiltration in liver [4, 10]: did not elicit immune cell infiltration or necrosis; also recorded: absent; also recorded: did not induce necrosis or immune cell infiltration | Hepatic inflammation ([4]; 300 mg/kg PCB153 or 30 μg/kg TCDD, time course): almost absent | Hepatocellular vacuolization, time course study ([4]; 300 mg/kg PCB153 or 30 μg/kg TCDD, Fig. 2 at 168 h): minimal vacuolization and hepatocellular hypertrophy | Hepatocellular hypertrophy, dose-response study ([4]; PCB153, 24 h): incidences of hypertrophy were not observed | Induction of CAR/PXR regulated genes Cyp2b10, Cyp3a11, Ces2, Insig2, Abcc3 ([5]; PCB153 dose-response study): dose-dependently induced | PCB153 fold change, Abcc3 [5, 11]: 1.9 fold | PCB153 fold change, Acsl3 [5, 11]: −3.1 fold | PCB153 fold change, Agpat4 [5, 11]: −1.9 fold | PCB153 fold change, Akr1b7 [5, 11]: 22.1 fold | PCB153 fold change, Akr1c20 [5, 11]: −2.3 fold | PCB153 fold change, Aox1 [5, 11]: 2.9 fold | PCB153 fold change, Cdca2 [5, 11]: 2.8 fold | PCB153 fold change, Cds2 [5, 11]: 1.7 fold | PCB153 fold change, Ces2 [5, 11]: 5.8 fold | PCB153 fold change, Cyp2b9 [5, 11]: 7.6 fold | PCB153 fold change, Cyp2b10 [5, 11]: 27.5 fold | PCB153 fold change, Cyp2b23 [5, 11]: 19.7 fold | PCB153 fold change, Cyp2c54 [5, 11]: 2.4 fold | PCB153 fold change, Cyp3a25 [5, 11]: 3.8 fold | PCB153 fold change, Dhfr [5, 11]: −2.1 fold | PCB153 fold change, Elovl6 [5, 11]: −3.8 fold | PCB153 fold change, Fasn [5, 11]: −3.9 fold | PCB153 fold change, Fmo5 [5, 11]: 3.0 fold | PCB153 fold change, Gadd45a [5, 11]: 2.0 fold | PCB153 fold change, Gpx2 [5, 11]: 1.7 fold | PCB153 fold change, Gsta2 [5, 11]: 4.1 fold | PCB153 fold change, Gstm4 [5, 11]: 4.0 fold | PCB153 fold change, Gstt3 [5, 11]: 1.7 fold | PCB153 fold change, Hmgcr [5, 11]: −5.3 fold | PCB153 fold change, Hsd17b2 [5, 11]: −2.0 fold | PCB153 fold change, Insig2 [5, 11]: 5.9 fold | PCB153 fold change, Mad1l1 [5, 11]: 2.4 fold | PCB153 fold change, Myc [5, 11]: 2.9 fold | PCB153 fold change, Nol3 [5, 11]: 4.9 fold | PCB153 fold change, Pla2g12a [5, 11]: 1.7 fold | PCB153 fold change, Slc1a4 [5, 11]: −2.5 fold | PCB153 fold change, Slc23a1 [5, 11]: 2.3 fold | PCB153 fold change, Smpd3 [5, 11]: 10.8 fold | PCB153 fold change, Srebf1 [5, 11]: −2.4 fold | PCB153 fold change, Srebf2 [5, 11]: −2.1 fold | PCB153 fold change, Ugdh [5, 11]: 2.5 fold | PCB153 fold change, Cyp2c55 [5, 12]: 48 fold and 48.4 fold | PCB153 fold change, Gadd45b [5, 12]: 10.7 fold | PCB153 fold change, Zwint [5, 12]: 1.8 fold | Ccl9 expression ([5]; hepatic mRNA, PCB153): induced expression | Down-regulation of Acsl3, Srebf1 and Srebf2 ([5]; hepatic mRNA, PCB153): −2.1 to −3.1 fold | Induction of AhR-battery genes (Cyp1a1, Cyp1a2, Tiparp) ([6]; 300 mg/kg PCB153 compared to TCDD, Fig. 6A-B): modestly induced | Cyp1a2 induction ([6]; hepatic mRNA, time course, 30 μg/kg TCDD (Fig. 6A) or 300 mg/kg PCB153 (Fig. 6B)): ~ 1.8 fold | Elovl5 fold change ([6]; hepatic mRNA, time course, 300 mg/kg PCB153 or 30 μg/kg TCDD (Fig. 6A-B)): −1.9 fold | ED50 at 24 h [7]: 38.1 mg/kg | ED50 at 24 h [8]: 31.7 mg/kg | ED50 ([9]; read-out: ED50, Abcc3): 2.9 mg/kg | ED50 ([9]; read-out: ED50, Entpd5): 34.2 mg/kg | ED50 ([9]; read-out: ED50, Nol3): 33.9 mg/kg
